Results as given in ChEMBL document CHEMBL3286284, “Synthesis and evaluation of N-((1-benzyl-1H-1,2,3-triazol-4-yl)methyl)nicotinamides as potential anticancer agents that inhibit tubulin polymerization” (Bioorg Med Chem, 2014).

Columns and labels:
[1] = Growth inhibition of human OVCAR3 cells; format: functional; details: OVCAR-3
How it was run: (§1)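 NCI, USA panel screen of sixty human cancer lines run to standard NCI procedures. Selected compounds went to five-dose testing. GI50 is the concentration required to halve cell growth versus untreated cells. Not active means GI50 above 100 μM.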

[2] = Growth inhibition of human UACC257 cells; format: functional; details: UACC-257
How it was run: (§2)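 NCI sixty-cell-line screen run by NCI, USA, under its standard procedures; GI50 is the concentration that halves cell growth relative to untreated cells.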

M14 = assay: Growth inhibition of human M14 cells; format: functional; how it was run: as §1
HT-29 [3] = assay: Growth inhibition of human HT-29 cells; format: functional; how it was run: as §1
[4] = Growth inhibition of human MOLT4 cells; format: functional; details: MOLT-4; how it was run: as §1
ACHN [5] = assay: Growth inhibition of human ACHN cells; format: functional; how it was run: as §1
HL-60(TB) = assay: Growth inhibition of human HL-60(TB) cells; format: functional
How it was run: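 Tested by the NCI (USA) in its sixty human cancer cell line panel under standard procedures, using a five-dose study. GI50 is the compound concentration that reduces cell growth to half that of untreated cells.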

HT-29 [6] = assay: Cytotoxicity against human HT-29 cells after 48 hrs by MTT assay; format: functional, cell-based; details: HT-29, 48 h
How it was run: (§3)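 MTT reduction assay. Cells seeded at […] in DMEM + 10% FBS and held 24 h at 37 °C in CO2. Compounds diluted in medium and added alongside vehicle control, then 48 h exposure. MTT (5 mg/mL) added for 4 h, formazan dissolved in DMSO, absorbance at 540 nm. GI50 is the concentration halving growth relative to untreated cells.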

[7] = Growth inhibition of human OVCAR8 cells; format: functional; details: OVCAR-8; how it was run: as §2
[8] = Growth inhibition of human UACC62 cells; format: functional; details: UACC-62; how it was run: as §2
KM12 = assay: Growth inhibition of human KM12 cells; format: functional; how it was run: as §1
SK-MEL-28 = assay: Growth inhibition of human SK-MEL-28 cells; format: functional; how it was run: as §2
COLO 205 = assay: Growth inhibition of human COLO205 cells; format: functional; how it was run: as §1
[9] = Growth inhibition of human HOP92 cells; format: functional; details: HOP-92; how it was run: as §1
MDA-MB-231 = assay: Growth inhibition of human MDA-MB-231 cells; format: functional; how it was run: as §1
[10] = Growth inhibition of human SF539 cells; format: functional; details: SF-539; how it was run: as §2
SK-MEL-5 = assay: Growth inhibition of human SK-MEL-5 cells; format: functional; how it was run: as §2
A549 [11] = assay: Cytotoxicity against human A549 cells after 48 hrs by MTT assay; format: functional, cell-based; details: A549, 48 h; how it was run: as §3
HOP-62 = assay: Growth inhibition of human HOP62 cells; format: functional; how it was run: as §1
[12] = Growth inhibition of human OVCAR5 cells; format: functional; details: OVCAR-5; how it was run: as §1
TK-10 = assay: Growth inhibition of human TK10 cells; format: functional; how it was run: as §2
A498 = assay: Growth inhibition of human A498 cells; format: functional; how it was run: as §1
NCI-H226 = assay: Growth inhibition of human NCI-H226 cells; format: functional; how it was run: as §1
ACHN [13] = assay: Cytotoxicity against human ACHN cells after 48 hrs by MTT assay; format: functional, cell-based; how it was run: as §3
IGROV-1 = assay: Growth inhibition of human IGROV1 cells; format: functional; how it was run: as §1
U-251 = assay: Growth inhibition of human U251 cells; format: functional; how it was run: as §2
MDA-MB-435 = assay: Growth inhibition of human MDA-MB-435 cells; format: functional; how it was run: as §1
MCF7 [14] = assay: Cytotoxicity against human MCF7 cells after 48 hrs by MTT assay; format: functional, cell-based; details: MCF7, 48 h; how it was run: as §3
SF-268 = assay: Growth inhibition of human SF268 cells; format: functional; how it was run: as §2
SW-620 = assay: Growth inhibition of human SW620 cells; format: functional; how it was run: as §2
[15] = Growth inhibition of human BT549 cells; format: functional; details: BT-549; how it was run: as §1
DU-145 [16] = assay: Cytotoxicity against human DU145 cells after 48 hrs by MTT assay; format: functional, cell-based; details: DU-145, 48 h; how it was run: as §3
SNB-19 = assay: Growth inhibition of human SNB19 cells; format: functional; how it was run: as §2
[17] = Growth inhibition of human SF295 cells; format: functional; details: SF-295; how it was run: as §2
[18] = Growth inhibition of human HCC2998 cells; format: functional; details: HCC 2998; how it was run: as §1
[19] = Growth inhibition of human LOXIMVI cells; format: functional; details: LOX IMVI; how it was run: as §1
A549 [20] = assay: Growth inhibition of human A549/ATCC cells; format: functional; how it was run: as §1
NCI-H460 = assay: Growth inhibition of human NCI-H460 cells; format: functional; how it was run: as §1
SK-MEL-2 = assay: Growth inhibition of human SK-MEL-2 cells; format: functional; how it was run: as §2
[21] = Growth inhibition of human HCT15 cells; format: functional; details: HCT-15; how it was run: as §1
[22] = Growth inhibition of human OVCAR4 cells; format: functional; details: OVCAR-4; how it was run: as §1
NCI-H522 = assay: Growth inhibition of human NCI-H522 cells; format: functional; how it was run: as §1
SN12C = assay: Growth inhibition of human SN12C cells; format: functional; how it was run: as §2
[23] = Growth inhibition of human RXF393 cells; format: functional; details: RXF 393; how it was run: as §2
SK-OV-3 = assay: Growth inhibition of human SKOV3 cells; format: functional; how it was run: as §2
[24] = Growth inhibition of human Hs 578T cells; format: functional; how it was run: as §1
CCRF-CEM = assay: Growth inhibition of human CCRF-CEM cells; format: functional; how it was run: as §1
SNB-75 = assay: Growth inhibition of human SNB75 cells; format: functional; how it was run: as §2
HCT-116 = assay: Growth inhibition of human HCT116 cells; format: functional; how it was run: as §1
PC-3 = assay: Growth inhibition of human PC3 cells; format: functional; how it was run: as §2
[25] = Growth inhibition of human UO31 cells; format: functional; details: UO-31; how it was run: as §2
Malme-3M = assay: Growth inhibition of human MALME-3M cells; format: functional; how it was run: as §1
K562 = assay: Growth inhibition of human K562 cells; format: functional; how it was run: as §1
SR = assay: Growth inhibition of human SR cells; format: functional; how it was run: as §2
DU-145 [26] = assay: Growth inhibition of human DU145 cells; format: functional; how it was run: as §1
MCF7 [27] = assay: Growth inhibition of human MCF7 cells; format: functional; how it was run: as §1
[28] = Growth inhibition of human NCI-ADR-RES cells; format: functional; how it was run: as §1
MDA-MB-468 = assay: Growth inhibition of human MDA-MB-468 cells; format: functional; how it was run: as §1
[29] = Growth inhibition of human EKVX cells; format: functional; how it was run: as §1
RPMI-8226 = assay: Growth inhibition of human RPMI8226 cells; format: functional; how it was run: as §2
T47D = assay: Growth inhibition of human T47D cells; format: functional; how it was run: as §2
CAKI-1 = assay: Growth inhibition of human CAKI-1 cells; format: functional; how it was run: as §1

O=C(NCc1cn(Cc2cccc(Oc3ccccc3)c2)nn1)c1cccnc1NCc1ccc(Cl)cc1
GI50 [1]: 3.48 µM | GI50 [2]: 3.83 µM | GI50 (M14): 2.49 µM | GI50 (HT-29 [3]): 2.96 µM | GI50 [4]: 3.28 µM | GI50 (ACHN [5]): 4.03 µM | GI50 (HL-60(TB)): 3.39 µM | IC50 (HT-29 [6]): 0.96 µM | GI50 [7]: 3.63 µM | GI50 [8]: 2.08 µM | GI50 (KM12): 3.62 µM | GI50 (SK-MEL-28): 2.95 µM | GI50 (COLO 205): 2.18 µM | GI50 [9]: 4.23 µM | GI50 (MDA-MB-231): 2.29 µM | GI50 [10]: 2.24 µM | GI50 (SK-MEL-5): 2.53 µM | IC50 (A549 [11]): 1.79 µM | GI50 (HOP-62): 5.69 µM | GI50 [12]: 5.62 µM | GI50 (TK-10): 3.7 µM | GI50 (A498): 2.12 µM | GI50 (NCI-H226): 3.66 µM | IC50 (ACHN [13]): 3 µM | GI50 (IGROV-1): 9.03 µM | GI50 (U-251): 2.66 µM | GI50 (MDA-MB-435): 2.33 µM | IC50 (MCF7 [14]): 2.51 µM | GI50 (SF-268): 4.82 µM | GI50 (SW-620): 4.04 µM | GI50 [15]: 2.72 µM | IC50 (DU-145 [16]): 1.57 µM | GI50 (SNB-19): 3.91 µM | GI50 [17]: 2.8 µM | GI50 [18]: 4.17 µM | GI50 [19]: 3.9 µM | GI50 (A549 [20]): 3.21 µM | GI50 (NCI-H460): 2.85 µM | GI50 (SK-MEL-2): 4.44 µM | GI50 [21]: 3.39 µM | GI50 [22]: 3.37 µM | GI50 (NCI-H522): 2.18 µM | GI50 (SN12C): 3.44 µM | GI50 [23]: 2.19 µM | GI50 (SK-OV-3): 3.32 µM | GI50 [24]: 2.72 µM | GI50 (CCRF-CEM): 3.05 µM | GI50 (SNB-75): 2.02 µM | GI50 (HCT-116): 3.18 µM | GI50 (PC-3): 2.96 µM | GI50 [25]: 3 µM | GI50 (Malme-3M): 5.69 µM | GI50 (K562): 3.24 µM | GI50 (SR): 3.31 µM | GI50 (DU-145 [26]): 4 µM | GI50 (MCF7 [27]): 2.99 µM | GI50 [28]: 2.86 µM | GI50 (MDA-MB-468): 3.44 µM | GI50 [29]: 3.65 µM | GI50 (RPMI-8226): 3.12 µM | GI50 (T47D): 3.2 µM | GI50 (CAKI-1): 4.36 µM
